Calls of active or inactive are those of the source. No cut-off for these calls is given here.
How the values were obtained:
Oryctolagus cuniculus [1] = test: Toxicity in New Zealand White rabbit ischemia/reperfusion model assessed as blood pressure at total dose of 3.8 umol/kg administered bolus at 20th mins of ischemia and 1st min of reperfusion measured at 180 mins reperfusion is period of reperfusion; assay type: organism-based; conditions: in vivo, iv, 3 h
Oryctolagus cuniculus [2] = test: Cardioprotective activity in New Zealand White rabbit ischemia/reperfusion model assessed as reduction of infarct size at total dose of 3.8 umol/kg administered bolus at 20th mins and 1st min of reperfusion; assay type: functional; set-up: scale not given: the % may be the effect or the level left
How it was run: (§1)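 Male rabbits (n = 6–8/group), anesthetized with thiopentone 30 mg/kg via ear vein, intubated and ventilated. Subjected to 30 min regional myocardial ischemia and 3 h reperfusion. Given as two boluses of 1.9 µmol/kg (3.8 µmol/kg total). Heart slices stained with 1% TTC (phosphate buffer pH 7.4, 20 min, 37 °C), then fixed in formaldehyde. Risk zone delineated under UV at 366 nm; infarct expressed relative to risk area.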

Oryctolagus cuniculus [3] = test: Toxicity in New Zealand White rabbit ischemia/reperfusion model assessed as heart rate at total dose of 3.8 umol/kg administered bolus at 40th mins and 1st min before sustained ischemia measured at 20 mins ischemia period of initial ischemic insult; assay type: organism-based; conditions: in vivo, iv
Oryctolagus cuniculus [4] = test: Toxicity in New Zealand White rabbit ischemia/reperfusion model assessed as heart rate at total dose of 3.8 umol/kg administered bolus at 20th mins of ischemia and 1st min of reperfusion measured at 180 mins reperfusion is period of reperfusion; assay type: organism-based; conditions: in vivo, iv, 3 h
Oryctolagus cuniculus [5] = test: Toxicity in New Zealand White rabbit ischemia/reperfusion model assessed as blood pressure at total dose of 3.8 umol/kg administered bolus at 40th mins and 1st min before sustained ischemia measured at 20 mins ischemia period of initial ischemic insult; assay type: organism-based; conditions: in vivo, iv
Oryctolagus cuniculus [6] = test: Toxicity in New Zealand White rabbit ischemia/reperfusion model assessed as mortality at total dose of 3.8 umol/kg administered bolus measured at 10th and 15th mins of reperfusion; assay type: organism-based; conditions: in vivo
How it was run: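 Male rabbits, randomized (n = 6–8 per group), anesthetized with sodium thiopentone 30 mg/kg into an ear vein, intubated and mechanically ventilated. Regional myocardial ischemia for 30 min, then 3 h reperfusion. Compound given as bolus at the 20th min of ischemia and the 1st min of reperfusion, total dose 3.8 µmol/kg. Animal survival was followed through reperfusion.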

Oryctolagus cuniculus [7] = test: Cardioprotective activity in New Zealand White rabbit ischemia/reperfusion model assessed as reduction of infarct size at total dose of 3.8 umol/kg administered bolus at 40th mins and 1st min before sustained ischemia; assay type: functional; set-up: scale not given: the % may be the effect or the level left; how it was run: as §1
Oryctolagus cuniculus [8] = test: Cardioprotective activity in New Zealand White rabbit ischemia/reperfusion model assessed as increase of phosphorylated Akt level at total dose of 3.8 umol/kg administered bolus at 40th mins and 1st min before sustained ischemia by Western blot analysis; assay type: functional, organism-based
Oryctolagus cuniculus [9] = test: Cardioprotective activity in New Zealand White rabbit ischemia/reperfusion model assessed as increase of eNOS phosphorylated level at total dose of 3.8 umol/kg administered bolus at 40th mins and 1st min before sustained ischemia by Western blot analysis; assay type: functional, organism-based
Oryctolagus cuniculus [10] = test: Cardioprotective activity in New Zealand White rabbit ischemia/reperfusion model assessed as reduction of infarct to risk area ratio at total dose of 3.8 umol/kg administered bolus; assay type: functional; set-up: scale not given: the % may be the effect or the level left; how it was run: as §1

For O=C(CCCCC1CCSS1)N1CCN(c2ncnc3[nH]cnc23)CC1 (stereo not given), the Activity (Oryctolagus cuniculus [1]) was 101 mmHg, the Activity (Oryctolagus cuniculus [2]) was 28.6% and the Activity (Oryctolagus cuniculus [3]) was 279 bpm. It also gave an Activity (Oryctolagus cuniculus [4]) of 271 bpm and an Activity (Oryctolagus cuniculus [5]) of 106 mmHg.

In the case of O=C(NCCO[N+](=O)[O-])c1nc2c(N3CCCCC3)ncnc2[nH]1, the Activity (Oryctolagus cuniculus [1]) is reported as 103 mmHg, the Activity (Oryctolagus cuniculus [6]) is reported as “Toxic” and the Activity (Oryctolagus cuniculus [3]) is reported as 274 bpm. For the same compound, the Activity (Oryctolagus cuniculus [7]) was 34.4%, the Activity (Oryctolagus cuniculus [4]) was 269 bpm and the Activity (Oryctolagus cuniculus [5]) was 112 mmHg.

For O=C(CNc1ncnc2[nH]cnc12)NCCO[N+](=O)[O-], the Activity (Oryctolagus cuniculus [1]) was 104 mmHg, the Activity (Oryctolagus cuniculus [6]) was “Toxic” and the Activity (Oryctolagus cuniculus [3]) was 282 bpm. For the same compound, the Activity (Oryctolagus cuniculus [7]) was 34.8%, the Activity (Oryctolagus cuniculus [4]) was 273 bpm and the Activity (Oryctolagus cuniculus [5]) was 110 mmHg.

Work on Nc1ncnc2c1ncn2[C@@H]1O[C@H](CO[N+](=O)[O-])[C@@H](O)[C@H]1O yielded an Activity (Oryctolagus cuniculus [1]) of 98 mmHg, an Activity (Oryctolagus cuniculus [2]) of 40.2% and an Activity (Oryctolagus cuniculus [3]) of 284 bpm. For the same compound, the Activity (Oryctolagus cuniculus [4]) was 275 bpm and the Activity (Oryctolagus cuniculus [5]) was 102 mmHg.

O=C(CO[N+](=O)[O-])N1CCN(c2ncnc3[nH]cnc23)CC1 showed an Activity (Oryctolagus cuniculus [1]) of 109 mmHg, an Activity (Oryctolagus cuniculus [2]) of 26.2% and an Activity (Oryctolagus cuniculus [3]) of 278 bpm. It also gave an Activity (Oryctolagus cuniculus [7]) of 37.3%, an Activity (Oryctolagus cuniculus [4]) of 274 bpm and an Activity (Oryctolagus cuniculus [5]) of 114 mmHg.

With O=C(Cn1cnc2c(N3CCCCC3)ncnc21)NCCO[N+](=O)[O-] the Activity (Oryctolagus cuniculus [1]) was 102 mmHg, the Activity (Oryctolagus cuniculus [6]) was “Toxic” and the Activity (Oryctolagus cuniculus [3]) was 280 bpm. For the same compound, the Activity (Oryctolagus cuniculus [7]) was 28.4%, the Activity (Oryctolagus cuniculus [4]) was 276 bpm and the Activity (Oryctolagus cuniculus [5]) was 115 mmHg.

Compound O=[N+]([O-])OC[C@H]1O[C@@H](n2cnc3c(N4CCCCC4)ncnc32)[C@H](O)[C@@H]1O has an Activity (Oryctolagus cuniculus [1]) of 110 mmHg, an Activity (Oryctolagus cuniculus [2]) of 22.7% and an Activity (Oryctolagus cuniculus [3]) of 279 bpm. For the same compound, the Activity (Oryctolagus cuniculus [7]) was 17.9%, the Activity (Oryctolagus cuniculus [4]) was 271 bpm and the Activity (Oryctolagus cuniculus [5]) was 113 mmHg.

O=[N+]([O-])OCCCCCCn1cnc2c(N3CCCCC3)ncnc21 was tested, and the Activity (Oryctolagus cuniculus [1]) was 104 mmHg, the Activity (Oryctolagus cuniculus [2]) was 36.8% and the Activity (Oryctolagus cuniculus [8]) was “Active”. The Activity (Oryctolagus cuniculus [3]) was 276 bpm, the Activity (Oryctolagus cuniculus [7]) was 19.8% and the Activity (Oryctolagus cuniculus [9]) was “Active”. It also gave an Activity (Oryctolagus cuniculus [4]) of 270 bpm and an Activity (Oryctolagus cuniculus [5]) of 112 mmHg.

With O=C(CCCCCO[N+](=O)[O-])N1CCN(c2ncnc3[nH]cnc23)CC1 the Activity (Oryctolagus cuniculus [1]) was 112 mmHg, the Activity (Oryctolagus cuniculus [2]) was 13.4% and the Activity (Oryctolagus cuniculus [10]) was 12.3%. The Activity (Oryctolagus cuniculus [3]) was 278 bpm, the Activity (Oryctolagus cuniculus [7]) was 24.9% and the Activity (Oryctolagus cuniculus [4]) was 269 bpm. It also gave an Activity (Oryctolagus cuniculus [5]) of 117 mmHg.

— ChEMBL document CHEMBL2203215, “Discovery of 6-[4-(6-nitroxyhexanoyl)piperazin-1-yl)]-9H-purine, as pharmacological post-conditioning agent” (Bioorg Med Chem, 2012)
